CDK5 p35 inh: CDK5/p35 (human) kinase inhibition. Q00535+Q15078. Recombinant CDK5/p35, ADP-Glo luminescence, 60 min. inhibition, % at 10 µM. actives 0.01% (n = 330,000);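 active = highest replicate inhibition of at least 50% and at least 75% of replicates reaching 50%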;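 note: plate controls were DMSO neutral control for no effect and GW8510 at 10 µM for full effect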
Target sequence (Q00535 whole entry, looked up): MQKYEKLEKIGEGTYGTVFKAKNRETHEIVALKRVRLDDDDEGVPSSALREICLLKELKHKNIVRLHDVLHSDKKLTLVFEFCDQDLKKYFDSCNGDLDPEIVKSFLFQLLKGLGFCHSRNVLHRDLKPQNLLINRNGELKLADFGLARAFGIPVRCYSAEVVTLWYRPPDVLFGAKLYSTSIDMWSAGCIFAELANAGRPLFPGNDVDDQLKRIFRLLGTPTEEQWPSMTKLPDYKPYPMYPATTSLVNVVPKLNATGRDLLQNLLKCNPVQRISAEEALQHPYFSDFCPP
Target sequence (Q15078 whole entry, looked up): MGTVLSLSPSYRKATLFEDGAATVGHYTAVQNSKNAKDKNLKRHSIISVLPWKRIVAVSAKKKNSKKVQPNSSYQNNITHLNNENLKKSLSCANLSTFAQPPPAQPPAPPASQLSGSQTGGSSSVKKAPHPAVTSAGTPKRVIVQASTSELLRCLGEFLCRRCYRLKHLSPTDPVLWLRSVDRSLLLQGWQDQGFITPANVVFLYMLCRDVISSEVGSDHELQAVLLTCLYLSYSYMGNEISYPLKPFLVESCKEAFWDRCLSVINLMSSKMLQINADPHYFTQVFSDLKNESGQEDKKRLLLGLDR
dFosB activator: mouse delta FosB homodimer activation | P13346 | purified delta FosB, TAMRA-CDK5 oligo fluorescence polarization; percent of positive-control signal above neutral wells | activation, % at 25 µM | actives 0.99% (n = 340,000);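 active = mean activation above about 17%, with every replicate also reaching it, limit read from the data, passing the limit was not always enough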
Cneo AK release: causes C. neoformans cell lysis; actives 0.2% (n = 360,000); adenylate kinase release luminescence, 4 h; normalised: neutral wells 0, clomiphene wells 100; lysis activity, % at 15 µM;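 active = mean lysis activity across replicates of at least 80%, whatever share of replicates individually reach that level; inactive = mean lysis activity below 80%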
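Material – Cryptococcus neoformans yeast cells · Quantity – 5 × 10^6 yeast cells/mL · Buffer or medium – YPD medium · Compound – single dose · Timing – 4 h static compound exposure, 37 °C, read 1 h post-reagent · Signal – adenylate kinase release luminescence · Read-out basis – lysis from increased AK signal · Benchmarks – Clomiphene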
INS-1E GSIS act: primary screen for activators of insulin secretion dependent on glucose, INS-1E cells, GLuc reporter luminescence | actives 0.61% (n = 370,000) | INS-1E GLuc reporter insulin secretion, 2-3 h | activation, % at 16.6 µM;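 active = lowest replicate activation of at least 40%, so every replicate reaches that level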;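 note: 0% = median of neutral control wells and 100% = median of IBMX positive control wells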
PAX8 reporter: lowers PAX8-driven luciferase in RMG-I cells | inhibition, % at 12.6 µM | actives 1.2% (n = 360,000) | RMG-I TPO-luciferase reporter, SteadyGlo, 24 h | AID 652154;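 active = mean replicate inhibition at least 60% with every replicate also reaching 60%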;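 note: luciferase light reporting Pax8 driven TPO promoter activity; plate controls were median of neutral control wells for no effect and mitoxantrone controls for full effect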
Env fusion inh: blocks HIV Env-driven cell-cell fusion; HeLa-JRFL Env/CEM21 cell fusion, luciferase; inhibition, % at 12.3 µM; actives 1.1% (n = 360,000);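 active = mean replicate inhibition score of at least 50 and every replicate individually at or above 50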;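 note: 0% = plate neutral controls and 100% = maraviroc near 300 nM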
The depositor's hits bear a star; ? = inconclusive; . = no result shown; [ ] = another dose, or the depositor's remark. Sampled rows, rich in hits. Any-hit rate of the full collection: about 2.9%.

SMILES | CDK5 p35 inh | dFosB activator | Cneo AK release | INS-1E GSIS act | PAX8 reporter | Env fusion inh
C[C@H](CO)N1C[C@H](C)[C@H](CN(C)C(=O)NC2CCCCC2)Oc2ccc(NS(=O)(=O)c3ccc(F)cc3)cc2C1=O | . | . | -12 | -19 | -5 | 16[16.7 µM]
Cc1cc(NC(=O)C(C)SCC(=O)Nc2cc(C(F)(F)F)ccc2N2CCCCC2)no1 (stereo not given) | 4 | -13 | 2 | -6 | -18 | 74*
CCn1c(C)c(C2=CCN(S(=O)(=O)c3ccc(C)cc3)CC2)c2ccccc21 | -1 | 14 | 2 | 23 | 4 | -8
CN1CC(c2ccccn2)C2(SC(=S)N(Cc3ccccc3)C2=O)C12C(=O)Nc1ccccc12 (stereo not given) | -3 | -7 | 0 | . | . | -5
COc1ccc(S(=O)(=O)N(C)C[C@@H]2OCCCC[C@H](C)Oc3ccc(NS(=O)(=O)c4ccccc4)cc3C(=O)N([C@@H](C)CO)C[C@H]2C)cc1 | . | . | -2 | -10 | 22 | -43[16.7 µM]
COC(=O)C1=C(C)N(Cc2ccc(C(F)(F)F)cc2)C(=NCc2ccccc2)NC1c1cccc(Cl)c1 (stereo not given) | . | . | . | . | 100* | ?
C[C@H](CO)N1C[C@H](C)[C@H](CN(C)S(=O)(=O)c2ccc(Cl)cc2)Oc2ccc(NS(C)(=O)=O)cc2CC1=O | . | . | 0 | -1 | -2 | -1[16.7 µM]
C[C@@H]1CCCCO[C@H](CN(C)S(=O)(=O)c2cccs2)[C@@H](C)CN([C@@H](C)CO)C(=O)c2cc(NS(=O)(=O)c3ccc(Cl)cc3)ccc2O1 | . | . | -1 | -5 | 68* | -1[16.7 µM]
O=C(O)CSc1ncnc2scc(-c3ccccc3)c12 | 5 | -3 | 0 | 11 | -14 | 3
COCCNC(=O)[C@H]1[C@H](CO)[C@H]2Cn3c(ccc(-c4ccccc4)c3=O)[C@@H]1N2C(=O)NC(C)C | . | . | -5 | 7 | -5 | .
C[C@@H]1CCCCO[C@H](CN(C)S(=O)(=O)c2cccs2)[C@@H](C)CN([C@H](C)CO)C(=O)c2cc(NC(=O)CCC(F)(F)F)ccc2O1 | . | . | 0 | 0 | 1 | 12[16.7 µM]
CCC(=O)N[C@@H]1CC[C@H](CCNC(=O)Nc2ccc(C(F)(F)F)cc2)O[C@@H]1CO | . | . | 0 | 8 | -10 | 4[16.7 µM]
CN(c1ncnc(N)c1[N+](=O)[O-])C1CCS(=O)(=O)C1 (stereo not given) | 1 | 6 | 3 | 6 | 25 | 59*
CCOC(=O)Cc1csc(NC(=O)c2cccc(OC)c2)n1 | 0 | -11 | 0 | . | -16 | -23
C[C@H]1CCCCO[C@@H](CN(C)C(=O)c2ccncc2)[C@@H](C)CN([C@@H](C)CO)C(=O)c2cc(NS(C)(=O)=O)ccc2O1 | . | . | -2 | 8 | . | 3[16.7 µM]
O=C(O)c1cccc(N/N=C/c2sc(N3CCOCC3)nc2-c2ccccc2)c1 | . | -8 | 1 | 42* | . | .
O=C(CNC(=O)c1ccc2c(c1)OCCO2)N=Nc1c(O)[nH]c2ccccc12 | 0 | 24* | -5 | 15 | 12 | -4
COC(=O)c1ccc2ccccc2n1 | . | . | -1 | . | . | .
CC[C@@H](CC1CCCCC1)C(=O)N(Cc1ccccc1)c1ccccc1 | 0 | -2 | -2 | 15 | 14 | 60*
COc1cccc(C2c3[nH]c4ccccc4c3C[C@H]3C(=O)N(C4CCN(Cc5ccccc5)CC4)CC(=O)N23)c1 (stereo not given in full) | 1 | 38* | 2 | -15 | 43 | 29
Cc1noc(C)c1NC(=O)N(C)C[C@H]1OCCCC[C@@H](C)Oc2ccc(NC(=O)Nc3ccccc3)cc2C(=O)N([C@@H](C)CO)C[C@H]1C | . | . | 5 | 3 | 24 | 1[16.7 µM]
CSc1nnc2c3cc(C)ccc3n(Cc3ccccc3)c2n1 | -1 | ? | . | 140* | . | .
CCOC(=O)C1=C(COC(=O)/C=C/c2ccc(O)c(OC)c2)NC(=O)NC1C (stereo not given) | 0 | -6 | . | 59* | 11 | .
Cc1cc(C)c(NC(=O)C2CCC(=O)N2)c(C)c1 (stereo not given) | -1 | -9 | 735* | -6 | 6 | 11
O=C(C1CC1)N1CC(=O)N2[C@H](C1)[C@@H](c1ccc(C#CC3CCCC3)cc1)[C@@H]2CO | . | . | . | -1 | 7 | .
SMILES | CDK5 p35 inh | dFosB activator | Cneo AK release | INS-1E GSIS act | PAX8 reporter | Env fusion inh
Cc1cc(NS(=O)(=O)c2ccc(NC(=O)c3oc4ccccc4c3C)cc2)no1 | -2 | -12 | 3 | . | . | 57*
C[C@H]1CCCCO[C@@H](CN(C)CC2CCCCC2)[C@@H](C)CN([C@@H](C)CO)C(=O)c2cc(NS(=O)(=O)c3ccccc3)ccc2O1 | . | . | 65 | -1 | 25 | -48[16.7 µM]
CC(=O)N1CCCCN2[C@H](C1)[C@@H](c1ccc(-c3cccc(C)c3)cc1)[C@@H]2CO | . | . | 54 | -14 | -6 | .
C=CCN1C(=O)[C@]2(O[C@H](CCO)[C@@H]([Si](C)(C)c3ccc(OC)cc3)[C@@H]2C)c2cc(I)ccc21 | . | . | 5 | . | 105* | 49[16.7 µM]
CCN(Cc1cc(OC)c(OC)c(OC)c1)S(=O)(=O)c1ccccc1Br | . | . | . | -3 | -12 | 12
CN(C)C(=O)c1cccc(-c2ccc3c(c2)[C@H]2[C@H](CCN2C(=O)c2cnccn2)[C@H](CO)N3)c1 | . | . | 1 | 10 | -11 | .
N#Cc1cccc(-c2ccc([C@@H]3[C@@H]4CN(S(=O)(=O)c5ccc(-c6ccccc6)cc5)C[C@H]3N4)cc2)c1 | . | . | . | 556* | 41 | .
O=C(NNS(=O)(=O)c1ccccc1)c1cc2cc3ccccc3nc2s1 | 1 | -25 | . | . | -31 | -25
COc1ccc(-c2c(S(=O)(=O)c3ccccc3)cnn2-c2ccccc2)cc1 | -11 | 2 | 12 | . | . | 63*
O=C(O)/C=C\C(=O)NCc1ccccc1 | -1 | -4 | 1 | . | -2 | -117
COc1ccccc1N/C(N)=N/c1nc(CSc2ccc(C)cc2)cc(=O)[nH]1 | -2 | 8 | -2 | . | . | 67*
Nc1nc(NCCCN2CCOCC2)nc(Nc2ccc(F)cc2)c1[N+](=O)[O-] | 0 | 31* | . | 18 | -11 | -59
COc1ccc(/C=C2\SC(=O)N(CCC(=O)Nc3ccccc3)C2=O)cc1OC | -3 | 4 | . | 53* | -27 | -20
COc1ccc(CN(C)C[C@H]2OCCCC[C@@H](C)Oc3ccc(NC(=O)Nc4ccc(F)cc4)cc3C(=O)N([C@@H](C)CO)C[C@@H]2C)cc1 | . | . | 4 | -38 | 85* | -77[16.7 µM]
O=C(N[C@H]1CC[C@H](CCn2cc(C3CCCC3)nn2)O[C@@H]1CO)c1cccnc1 | . | . | . | 10 | -2 | .

From PubChem BioAssay
